Source: ChEMBL document CHEMBL3580605, “Melampodium leucanthum, a source of cytotoxic sesquiterpenes with antimitotic activities” (J Nat Prod, 2015)
The source made the active and inactive calls. No cut-off for these calls is given here.

How the values were obtained:
PC-3 [1] = test: Growth inhibition of human PC3 cells by sulforhodamine B assay; format: functional, cell-based
In short: (§1)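 SRB assay. DU 145 cells were grown in IMEM with 10% FBS and gentamicin, PC-3 in RPMI 1640 with 10% FBS and gentamicin, and HeLa in BME with 10% FBS and gentamicin. Cytotoxicity was read as a fall in cell density below the density at the time of drug addition. Each concentration was tested in triplicate, n = 2–9 independent experiments. IC50 is the concentration giving 50% inhibition of proliferation versus vehicle control, interpolated from a 4-parameter nonlinear regression; mean ± SE.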

DU-145 [2] = test: Growth inhibition of human DU145 cells by sulforhodamine B assay; format: functional, cell-based; in short: as §1
DU-145 [3] = test: Selectivity index, ratio of IC50 for human PC3 cells to IC50 for human DU145 cells; format: functional
In short: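 Ratio of SRB IC50 values from PC-3 and DU 145 prostate cells, each measured by 4-parameter nonlinear regression of triplicate concentration-response data.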

DU-145 [4] = test: Induction of apoptosis in human DU145 cells assessed as increase in PARP cleavage at 10 uM after 24 hrs by immunoblotting method; format: functional, cell-based
In short: (§2)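 HeLa and DU 145 cells were given vehicle, BI2536 (100 nM) or test compounds (10 µM) for 24 h. Lysed with protease inhibitors; equal protein run on SDS-PAGE, transferred to PVDF, and probed for cleaved PARP (1:1000) with actin as loading control; ECL detection.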

[5] = target: Serine/threonine-protein kinase PLK1 (Homo sapiens) (UniProt P53350); test: Inhibition of PLK1 Thr210 phosphorylation in human HeLa cells at 10 uM by immunoblotting method; format: cell-based
In short: (§3)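 HeLa and DU 145 cells were given vehicle, 100 nM BI 2536 or 10 µM test compounds. Lysed and immunoblotted for total PLK1 and phospho-Thr210-PLK1.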

DU-145 [6] = test: Inhibition of PLK1 protein accumulation in human DU145 cells at 10 uM by immunoblotting method; format: functional, cell-based; in short: as §3
HeLa [7] = test: Induction of monopolar mitotic spindles in human HeLa cells at 10 uM incubated for 18 hrs by indirect immunofluorescence microscopy; format: functional, cell-based
In short: (§4)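 Cells adhered overnight on glass coverslips, then were treated for 18 h. They were fixed in cold methanol (4 °C, 5 min) and blocked with 10% bovine calf serum for 20 min. Stained with monoclonal anti-β-tubulin (1:400, 2 h, 37 °C), then FITC anti-mouse IgG (1:200, 1 h, 37 °C), and 0.1 µg/mL DAPI. Spindles scored by indirect immunofluorescence; BI2536 at 100 nM served as positive control.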

SK-OV-3 [8] = test: Growth inhibition of human SKOV3-MDR1-M6/6 cells by sulforhodamine B assay; format: functional, cell-based
In short: (§5)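 Isogenic ovarian pair: parental SK-OV-3 and its Pgp-expressing single-cell clone SK-OV-3/MDR-1-M6/6, tested by SRB assay. IC50 is interpolated from a 4-parameter nonlinear regression against vehicle control. Rr = IC50 in M6/6 divided by IC50 in SK-OV-3.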

A10 = test: Growth inhibition of rat A10 cells by sulforhodamine B assay; format: cell-based
DU-145 [9] = test: Inhibition of colony formation of human DU145 cells incubated for 4 hrs followed by drug wash-out and measured after 14 days post drug wash-out by crystal violet staining based clonogenic assay; format: functional, cell-based
In short: (§6)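 300 DU 145 cells were allowed to adhere, then exposed to vehicle (0.5% DMSO final) or compound for 4 h. Washed with DPBS and regrown in fresh medium. Fixed and stained with 0.5% crystal violet in 10% methanol; colonies counted. Legend states 9 days, methods 14 days. One-way ANOVA with Dunnett's post-hoc test; n = 2–9 experiments.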

PC-3 [10] = test: Induction of aberrant bipolar mitotic spindles in human PC3 cells at 10 uM incubated for 18 hrs by indirect immunofluorescence microscopy; format: functional, cell-based; in short: as §4
SK-OV-3 [11] = test: Growth inhibition of human SKOV3 cells by sulforhodamine B assay; format: functional, cell-based; in short: as §5
PC-3 [12] = test: Induction of cell cycle arrest in human PC3 cells at 1.5 uM to 5 uM incubated for 18 hrs by flow cytometry method; format: functional, cell-based
In short: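 PC-3 cells were treated with vehicle (DMSO) or compound for 18 h. Stained with Krishan's reagent (propidium iodide), and DNA content read by flow cytometry for cell cycle distribution.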

HeLa [13] = test: Induction of aberrant bipolar mitotic spindles in human HeLa cells at 10 uM incubated for 18 hrs by indirect immunofluorescence microscopy; format: functional, cell-based; in short: as §4
HeLa [14] = test: Inhibition of PLK1 protein accumulation in human HeLa cells at 10 uM by immunoblotting method; format: functional, cell-based; in short: as §3
PC-3 [15] = test: Induction of monopolar mitotic spindles in human PC3 cells at 10 uM incubated for 18 hrs by indirect immunofluorescence microscopy; format: functional, cell-based; in short: as §4
Tubulin (Sus scrofa) [16] = target: T1, Tubulin (Sus scrofa) (UniProt P02554+P02550); test: Inhibition of porcine tubulin polymerization at 10 to 100 uM incubated for 1 hr by turbidimetry; format: protein assay
SK-OV-3 [17] = test: Resistance index, ratio of IC50 for human SKOV3-MDR1-M6/6 cells to IC50 for human SKOV3 cells; format: functional; in short: as §5
HeLa [18] = test: Growth inhibition of human HeLa cells by sulforhodamine B assay; format: functional, cell-based; in short: as §1
[19] = target: Serine/threonine-protein kinase PLK1 (Homo sapiens) (UniProt P53350); test: Inhibition of PLK1 Thr210 phosphorylation in human DU145 cells at 10 uM by immunoblotting method; format: cell-based; details: DU-145; in short: as §3
HeLa [20] = test: Induction of apoptosis in human HeLa cells assessed as increase in PARP cleavage at 10 uM after 24 hrs by immunoblotting method; format: functional, cell-based; in short: as §2
HeLa [21] = test: Induction of monopolar mitotic spindles in human HeLa cells at 25 uM incubated for 18 hrs by indirect immunofluorescence microscopy; format: functional, cell-based; in short: as §4
PC-3 [22] = test: Induction of monopolar mitotic spindles in human PC3 cells at 25 uM incubated for 18 hrs by indirect immunofluorescence microscopy; format: functional, cell-based; in short: as §4
Tubulin (Sus scrofa) [23] = target: T1, Tubulin (Sus scrofa); test: Inhibition of porcine tubulin polymerization at 10 uM incubated for 1 hr by turbidimetry; format: protein assay
PC-3 [24] = test: Induction of aberrant bipolar mitotic spindles in human PC3 cells at 25 uM incubated for 18 hrs by indirect immunofluorescence microscopy; format: functional, cell-based; in short: as §4
DU-145 [25] = test: Inhibition of colony formation of human DU145 cells at 5 to 20 uM incubated for 4 hrs followed by drug wash-out and measured after 9 days post drug wash-out by crystal violet staining based clonogenic assay; format: functional, cell-based; in short: as §6
HeLa [26] = test: Induction of aberrant bipolar mitotic spindles in human HeLa cells at 25 uM incubated for 18 hrs by indirect immunofluorescence microscopy; format: functional, cell-based; in short: as §4
DU-145 [27] = test: Induction of apoptosis in human DU145 cells assessed as increase in PARP cleavage at 100 nM after 24 hrs by immunoblotting method; format: functional, cell-based; in short: as §2
DU-145 [28] = test: Inhibition of PLK1 protein accumulation in human DU145 cells at 100 nM by immunoblotting method; format: functional, cell-based; in short: as §3
PC-3 [29] = test: Induction of monopolar mitotic spindles in human PC3 cells at 100 nM incubated for 18 hrs by indirect immunofluorescence microscopy; format: functional, cell-based; in short: as §4
HeLa [30] = test: Induction of monopolar mitotic spindles in human HeLa cells at 100 nM incubated for 18 hrs by indirect immunofluorescence microscopy; format: functional, cell-based; in short: as §4
HeLa [31] = test: Inhibition of PLK1 protein accumulation in human HeLa cells at 100 nM by immunoblotting method; format: functional, cell-based; in short: as §3
HeLa [32] = test: Induction of apoptosis in human HeLa cells assessed as increase in PARP cleavage at 100 nM after 24 hrs by immunoblotting method; format: functional, cell-based; in short: as §2
PC-3 [33] = test: Induction of aberrant bipolar mitotic spindles in human PC3 cells at 7.5 uM incubated for 18 hrs by indirect immunofluorescence microscopy; format: functional, cell-based; in short: as §4
HeLa [34] = test: Induction of monopolar mitotic spindles in human HeLa cells at 7.5 uM incubated for 18 hrs by indirect immunofluorescence microscopy; format: functional, cell-based; in short: as §4
HeLa [35] = test: Induction of aberrant bipolar mitotic spindles in human HeLa cells at 7.5 uM incubated for 18 hrs by indirect immunofluorescence microscopy; format: functional, cell-based; in short: as §4
PC-3 [36] = test: Induction of monopolar mitotic spindles in human PC3 cells at 7.5 uM incubated for 18 hrs by indirect immunofluorescence microscopy; format: functional, cell-based; in short: as §4

T1 sequence (P02550 whole entry, looked up): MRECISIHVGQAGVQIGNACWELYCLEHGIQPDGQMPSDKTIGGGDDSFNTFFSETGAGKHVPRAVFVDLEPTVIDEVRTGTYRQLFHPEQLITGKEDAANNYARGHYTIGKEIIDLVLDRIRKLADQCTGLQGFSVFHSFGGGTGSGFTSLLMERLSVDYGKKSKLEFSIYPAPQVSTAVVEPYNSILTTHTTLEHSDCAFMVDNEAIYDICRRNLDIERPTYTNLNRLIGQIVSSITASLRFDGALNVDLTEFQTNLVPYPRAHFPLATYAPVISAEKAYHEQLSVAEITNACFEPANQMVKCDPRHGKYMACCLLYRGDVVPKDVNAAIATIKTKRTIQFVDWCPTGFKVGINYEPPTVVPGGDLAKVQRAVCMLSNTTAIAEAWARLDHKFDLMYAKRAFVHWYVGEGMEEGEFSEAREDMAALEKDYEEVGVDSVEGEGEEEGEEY
T1 sequence (P02554 whole entry, looked up): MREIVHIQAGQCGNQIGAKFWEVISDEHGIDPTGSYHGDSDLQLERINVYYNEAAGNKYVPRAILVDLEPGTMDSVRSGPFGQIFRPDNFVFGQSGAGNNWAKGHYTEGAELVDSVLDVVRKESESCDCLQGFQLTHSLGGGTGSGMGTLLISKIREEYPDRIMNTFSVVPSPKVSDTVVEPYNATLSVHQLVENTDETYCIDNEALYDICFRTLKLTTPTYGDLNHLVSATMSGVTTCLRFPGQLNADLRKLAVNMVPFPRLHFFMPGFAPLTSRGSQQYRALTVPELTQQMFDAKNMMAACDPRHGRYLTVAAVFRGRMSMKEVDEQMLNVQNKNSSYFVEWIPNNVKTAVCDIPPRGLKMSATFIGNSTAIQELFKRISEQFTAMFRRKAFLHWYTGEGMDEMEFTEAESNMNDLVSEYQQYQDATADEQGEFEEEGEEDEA
Serine/threonine-protein kinase PLK1 (Homo sapiens), sequence (P53350 whole entry): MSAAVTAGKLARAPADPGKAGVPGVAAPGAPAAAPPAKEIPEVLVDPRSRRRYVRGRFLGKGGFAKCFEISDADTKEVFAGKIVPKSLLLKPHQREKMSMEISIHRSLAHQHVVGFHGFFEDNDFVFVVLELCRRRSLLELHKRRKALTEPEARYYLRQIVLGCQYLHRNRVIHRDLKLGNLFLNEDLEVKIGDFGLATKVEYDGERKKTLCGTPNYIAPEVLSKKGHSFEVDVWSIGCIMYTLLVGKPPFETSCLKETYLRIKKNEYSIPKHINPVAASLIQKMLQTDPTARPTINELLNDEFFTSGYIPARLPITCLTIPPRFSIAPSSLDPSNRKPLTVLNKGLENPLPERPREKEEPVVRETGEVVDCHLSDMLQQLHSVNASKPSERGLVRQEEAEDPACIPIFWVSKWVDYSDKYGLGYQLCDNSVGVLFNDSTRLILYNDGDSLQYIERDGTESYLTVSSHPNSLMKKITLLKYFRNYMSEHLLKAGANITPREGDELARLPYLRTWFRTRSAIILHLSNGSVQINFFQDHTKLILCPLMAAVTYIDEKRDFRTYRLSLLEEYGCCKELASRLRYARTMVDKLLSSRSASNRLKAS

## C=C1C(=O)O[C@H]2[C@H]1[C@H](OC(=O)[C@@]1(C)O[C@H]1C)[C@@H](OC(C)=O)[C@@]1(C(=O)OC)C=CC=C(C)[C@H]21
PC-3 [1]
  IC50: 670 nM
DU-145 [2]
  IC50: 180 nM
DU-145 [3]
  Ratio IC50: 3.7

## C=C1C(=O)O[C@H]2[C@H]1[C@H](OC(=O)[C@@]1(C)O[C@H]1C)[C@H](OC(C)=O)/C(C(=O)OC)=C\C=C/[C@]1(C)O[C@H]21
DU-145 [4]
  Activity: Active
[5]
  inhibition: inactive
DU-145 [6]
  inhibition: inactive
HeLa [7]
  Activity: Active
SK-OV-3 [8]
  IC50: 1400 nM
A10
  IC50: 1700 nM
DU-145 [9]
  inhibition: Dose-dependent effect
PC-3 [10]
  Activity: Active
SK-OV-3 [11]
  IC50: 570 nM
PC-3 [12]
  Activity: inactive
PC-3 [1]
  IC50: 1700 nM
HeLa [13]
  Activity: Active
HeLa [14]
  inhibition: inactive
DU-145 [2]
  IC50: 1800 nM
PC-3 [15]
  Activity: Active
Tubulin (Sus scrofa) [16]
  inhibition: Active
SK-OV-3 [17]
  Ratio IC50: 2.5
HeLa [18]
  IC50: 1700 nM
[19]
  inhibition: inactive
HeLa [20]
  Activity: Active

## C=C1C(=O)O[C@H]2[C@H]1[C@H](OC(=O)[C@@]1(C)O[C@H]1C)[C@H](OC(C)=O)/C(C(=O)OC)=C\C[C@@H](O)[C@]1(C)O[C@H]21
DU-145 [4]
  Activity: Active
[5]
  inhibition: inactive
DU-145 [6]
  inhibition: inactive
SK-OV-3 [8]
  IC50: 4400 nM
HeLa [21]
  Activity: Active
PC-3 [22]
  Activity: Active
A10
  IC50: 3000 nM
DU-145 [9]
  inhibition: Dose-dependent effect
Tubulin (Sus scrofa) [23]
  inhibition: Active
PC-3 [24]
  Activity: Active
DU-145 [25]
  inhibition: Active
SK-OV-3 [11]
  IC50: 1700 nM
PC-3 [1]
  IC50: 8700 nM
HeLa [14]
  inhibition: inactive
DU-145 [2]
  IC50: 5900 nM
SK-OV-3 [17]
  Ratio IC50: 2.6
HeLa [18]
  IC50: 3800 nM
[19]
  inhibition: inactive
HeLa [20]
  Activity: Active
HeLa [26]
  Activity: Active

## CC[C@@H]1C(=O)N(C)c2cnc(Nc3ccc(C(=O)NC4CCN(C)CC4)cc3OC)nc2N1C1CCCC1
DU-145 [27]
  Activity: Active
DU-145 [28]
  inhibition: Active
PC-3 [29]
  Activity: Active
HeLa [30]
  Activity: Active
HeLa [31]
  inhibition: Active
HeLa [32]
  Activity: Active

## CC(=O)O[C@H]1C(=O)[C@@]2(C)[C@H]([C@H](OC(=O)c3ccccc3)[C@]3(O)C[C@H](OC(=O)[C@H](O)[C@@H](NC(=O)c4ccccc4)c4ccccc4)C(C)=C1C3(C)C)[C@]1(OC(C)=O)CO[C@@H]1C[C@@H]2O [PACLITAXEL]
SK-OV-3 [8]
  IC50: 1010 nM
SK-OV-3 [11]
  IC50: 6.2 nM
PC-3 [1]
  IC50: 40 nM
DU-145 [2]
  IC50: 4 nM
SK-OV-3 [17]
  Ratio IC50: 162.9
HeLa [18]
  IC50: 3.5 nM

## C=C1C(=O)O[C@H]2[C@H]1[C@H](OC(=O)[C@@]1(C)O[C@H]1C)[C@H](OC(C)=O)/C(C(=O)OC)=C\[C@H]1O[C@H]1[C@]1(C)O[C@H]21
DU-145 [4]
  Activity: Active
[5]
  inhibition: inactive
DU-145 [6]
  inhibition: inactive
PC-3 [33]
  Activity: Active
SK-OV-3 [8]
  IC50: 2000 nM
A10
  IC50: 1100 nM
DU-145 [9]
  inhibition: Dose-dependent effect
Tubulin (Sus scrofa) [23]
  inhibition: Active
SK-OV-3 [11]
  IC50: 820 nM
PC-3 [1]
  IC50: 3100 nM
HeLa [14]
  inhibition: inactive
HeLa [34]
  Activity: Active
DU-145 [2]
  IC50: 2600 nM
SK-OV-3 [17]
  Ratio IC50: 2.4
HeLa [18]
  IC50: 1900 nM
[19]
  inhibition: inactive
HeLa [20]
  Activity: Active
HeLa [35]
  Activity: Active
PC-3 [36]
  Activity: Active
